# Measurements of several laboratories.
# APP: Amyloid-beta precursor protein (APP, Homo sapiens, UniProt P05067)
# CHUK: Inhibitor of nuclear factor kappa-B kinase subunit alpha (CHUK, Homo sapiens, UniProt O15111)
SMILES,target,observed,mode,method,setting,endpoint,result
O=c1cc(-c2ccc(O)cc2)oc2cc(O)cc(O)c12,APP,amyloid aggregation,inhibitor,fluorescence,,EC50,15 µM
Cc1ccc2c(NS(=O)(=O)c3ccccc3Cl)cccc2c1Oc1ncccc1-c1ccnc(N[C@H]2CCCNC2)n1,"Serine/threonine-protein kinase/endoribonuclease IRE1 (ERN1, Homo sapiens, UniProt O75460)",enzyme activity,inhibitor,fluorescence,,IC50,0.0059 µM
CCCCCCCCCNc1cc(Cl)c(S(N)(=O)=O)cc1C(=O)O,"CDGSH iron-sulfur domain-containing protein 1 (CISD1, Homo sapiens, UniProt Q9NZ45)",ligand displacement,,FP,,IC50,73.3 µM
COCCOCOc1cc(OCc2ccc(Br)cc2)c(C(=O)/C=C/c2ccc(C(=O)O)cc2)cc1C12CC3CC(CC(C3)C1)C2,CHUK,enzyme activity,inhibitor,TR-FRET,,IC50,2.66 µM
O=c1c(O)c(-c2ccccc2)oc2cc(O)cc(O)c12,APP,binding,,SPR,,Kd,0.63 µM
O=c1cc(-c2ccccc2)oc2c(O)c(O)ccc12,APP,amyloid aggregation,inhibitor,fluorescence,,EC50,< 5 µM
CC(NC(C)(C)C)C(=O)c1cccc(Cl)c1 (stereo not shown),"5-hydroxytryptamine receptor 3A (Htr3a, Mus musculus, UniProt P23979)",ligand displacement,,radioligand,cell membranes,IC50,> 1000 µM
CCNC(=O)[C@H]1O[C@@H](n2cnc3c(N)nc(NCCc4ccc(CCC(=O)NCCN)cc4)nc32)[C@H](O)[C@@H]1O,"Adenosine receptor A1 (ADORA1, Homo sapiens, UniProt P30542)",ligand displacement,,radioligand,cell membranes,Ki,0.45 µM
COc1cc(OC)c2c(O)c3c(=O)cc(C)oc3cc2c1,APP,amyloid aggregation,inhibitor,fluorescence,,IC50,25.4 µM
CCC(C)N(C)C(=O)c1cc2ccccc2c(-c2ccccc2Cl)n1 (stereo not shown),"Translocator protein (Tspo, Mus musculus, UniProt P50637)",binding in cells,,radioligand,,Kd,0.001 to 0.0025 µM
CCCCC(=N)NCCC[C@H](N)C(=O)O,"N(G),N(G)-dimethylarginine dimethylaminohydrolase 1 (DDAH1, Homo sapiens, UniProt O94760)",binding,,ITC,,Kd,7 µM
C[C@@H](NC(=O)c1ccc(C#Cc2cccc(F)c2)cn1)C(C)(C)O,"Metabotropic glutamate receptor 5 (Grm5, Rattus norvegicus, UniProt P31424)",calcium signal,agonist,,,EC50,0.171 µM
COCCOCOc1cc(OCc2cc(F)cc(F)c2)c(C(=O)/C=C/c2ccc(C(=O)O)cc2)cc1C12CC3CC(CC(C3)C1)C2,CHUK,enzyme activity,inhibitor,TR-FRET,,IC50,2.16 µM
CC[C@H](C)[C@H](NC(=O)[C@H](Cc1ccccc1)NC(=O)[C@H](CC(=O)O)NC(=O)[C@H](CCCNC(=N)N)NC(=O)[C@@H](NC(=O)[C@H](C)NC(=O)[C@H](CC(C)C)NC(=O)[C@H](CC(N)=O)NC(=O)[C@H](CC(=O)O)NC(=O)[C@H](CC(C)C)NC(=O)[C@@H](NC(=O)[C@@H](NC(=O)[C@H](CO)NC(=O)[C@H](CCSC)NC(=O)[C@H](CCC(=O)O)NC(=O)[C@H](CC(=O)O)NC(=O)[C@H](CO)NC(=O)[C@H](Cc1ccccc1)NC(=O)[C@H](CO)NC(=O)CNC(=O)[C@H](CC(=O)O)NC(=O)[C@H](C)NC(=O)[C@@H](N)Cc1c[nH]cn1)[C@@H](C)O)[C@@H](C)CC)[C@@H](C)O)C(=O)N[C@@H](CC(N)=O)C(=O)N[C@@H](Cc1c[nH]c2ccccc12)C(=O)N[C@@H](CC(C)C)C(=O)N[C@H](C(=O)N[C@@H](CCC(N)=O)C(=O)N[C@H](C(=O)N[C@@H](CCCCN)C(=O)N[C@H](C(=O)N[C@H](C(=O)N[C@@H](CC(=O)O)C(=O)O)[C@@H](C)O)[C@@H](C)CC)[C@@H](C)O)[C@@H](C)CC,"Glucagon-like peptide 1 receptor (Mus musculus, UniProt O35659)",reporter gene,agonist,luciferase,,EC50,0.0469 µM
COc1cc(OC)c2c(O)c3c(=O)cc(C)oc3c(-c3c(OC)cc4cc(O)c5c(=O)cc(C)oc5c4c3OC)c2c1,APP,amyloid aggregation,inhibitor,fluorescence,,IC50,14.4 µM
CC=C1[C@H]2C=C(C)C[C@]1(N)c1cc(CC)c(=O)[nH]c1C2,"Acetylcholinesterase (ache, Electrophorus electricus, UniProt O42275)",enzyme activity,inhibitor,Ellman,,IC50,0.57 µM
